Source: PMC4449736 (Science translational medicine, 2015)
Counter-ions that a name gives are not always drawn.

Tests used:
HIV = settings: TDF alone, injection drug users; cited from earlier work
[1] = Plasma PK of GSK744 in Depo-Provera-treated female rhesus macaques; type: in vivo
Method in brief: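 Female Indian rhesus macaques received 30 mg Depo-Provera IM on weeks -3 and 2 and monthly IM injections of long-acting test compound (8 treated, 4 controls), with three intravaginal SHIV162P3 challenges. Plasma drug levels were followed per animal and expressed as multiples of PAIC90. Plasma SHIV RNA was tracked weekly for 24 weeks by real-time RT-PCR (sensitivity 40 copies/mL) to time first vRNA detection.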

[2] = tested on: simian-human immunodeficiency virus (SHIV); settings: cited from earlier work
UGT1A1, UGT1A9 = settings: hepatic glucuronidation pathway; cited from earlier work
[3] = human studies, data limited; cited from earlier work
[4] = oral GSK744, humans; cited from earlier work
[5] = tested on: single-cycle recombinant viruses with the integrase-coding regions of FG95 mutants; assay: Susceptibility of single-cycle SIV recombinant viruses to GSK744 in TZM-bl cells; type: cell-based; settings: Table S2
[6] = type: in vivo, rhesus macaques (Macaca mulatta)

Row | Compound | reduced HIV infection (HIV) | plasma GSK744 concentration at first vRNA detection relative to PAIC90 ([1]; macaque FG95) | plasma GSK744 concentration at the time of challenges relative to PAIC90 ([1]; macaque FG95, three challenges) | plasma GSK744 concentration at first vRNA detection relative to PAIC90 ([1]; macaque FM26) | plasma GSK744 concentration at the time of challenges relative to PAIC90 ([1]; macaque FM26, three challenges) | protection ([2]; GSK744 plasma concentrations >3x PAIC90) | efficacy ([2]; GSK744 plasma concentrations ≥1x PAIC90) | metabolizing enzymes (UGT1A1, UGT1A9) | relative mucosal tissue penetration [3] | apparent terminal half-life (t1/2) [4] | viral susceptibility to GSK744 ([5]; integrase E198G mutation (FG95, week 20)) | susceptibility to GSK744 in vitro ([5]; integrase P142S, I210V mutations (FG95, week 11)) | mean cervical T:P ratio ([6]; Depo-Provera-treated female macaques, 50 mg/kg GSK744 LA) | GSK744 concentrations lower on average in cervical tissues than rectal tissues ([6]; Depo-Provera-treated female macaques, 50 mg/kg GSK744 LA monthly) | mean T:P ratio in unwashed rectal tissues ([6]; Depo-Provera-treated female macaques, 50 mg/kg GSK744 LA, no saline rinse) | Kp ([6]; female, Indian, rhesus monkey, cervical tissue / plasma, intramuscular, 50 mg/kg)
1 | CC(C)OC(=O)OCOP(=O)(CO[C@H](C)Cn1cnc2c(N)ncnc21)OCOC(=O)OC(C)C [TDF, tenofovir disoproxil fumarate] | 49% | – | – | – | – | – | – | – | – | – | – | – | – | – | – | –
2 | C[C@H]1CO[C@@H]2Cn3cc(C(=O)NCc4ccc(F)cc4F)c(=O)c(O)c3C(=O)N12 [GSK744] | – | < 1 x PAIC90 | 13.3–18.4 x PAIC90 | ≈ 2.2 x PAIC90 | 12.4–18.1 X PAIC90 | 100% | 97% | primarily by UGT1A1, with some involvement from UGT1A9 | penetrates cervical tissue slightly more efficiently than rectal tissue | approximately 40 hours | did not decrease viral susceptibility | did not decrease susceptibility | 0.09 (range: below detection to 0.20) | 5 fold | 0.37 (range: 0.15 to 1.13) | ~0.1
